# Source: ChEMBL document CHEMBL1828595, “A facile four-component sequential protocol in the expedient synthesis of novel 2-aryl-5-methyl-2,3-dihydro-1H-3-pyrazolones in water and their antitubercular evaluation” (2011)
# How the values were obtained:
# Assay type in all cases: functional
# [1] = test system: Mycobacterium tuberculosis; assay: Antitubercular activity against Mycobacterium tuberculosis H37Rv by agar dilution method
# How it was run: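 M. tuberculosis H37Rv on Middlebrook 7H11 agar with OADC, agar dilution per NCCLS-type MIC method, pH 7.4. MIC taken as the lowest concentration inhibiting 99% of bacterial growth, determined in duplicate.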
# [2] = test system: Mycobacterium tuberculosis; assay: Ratio of MIC for ciprofloxacin to compound for Mycobacterium tuberculosis H37Rv by agar dilution method
# How it was run: (§1)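 Ratio of reference-drug MIC to test-compound MIC. Both MICs were measured against M. tuberculosis H37Rv by agar dilution on OADC-supplemented Middlebrook 7H11 at pH 7.4, with 99% growth inhibition as endpoint, in duplicate.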
# [3] = test system: Mycobacterium tuberculosis; assay: Ratio of MIC for ethambutol to compound for Mycobacterium tuberculosis H37Rv by agar dilution method; how it was run: as §1
SMILES,MIC [1],Ratio [2],Ratio [3]
Cc1[nH]n(-c2ccccc2)c(=O)c1C(c1ccc([N+](=O)[O-])cc1)c1c(O)ccc2ccccc12 (stereo not given),6.9 µM,,
Cc1[nH]n(-c2ccccc2)c(=O)c1C(c1ccccc1[N+](=O)[O-])c1c(O)ccc2ccccc12 (stereo not given),13.8 µM,,
Cc1[nH]n(-c2ccccc2)c(=O)c1C(c1ccc(Cl)cc1)c1c(O)ccc2ccccc12 (stereo not given),14.1 µM,,
Cc1[nH]n(-c2ccccc2)c(=O)c1C(c1ccccc1)c1c(O)ccc2ccccc12 (stereo not given),30.8 µM,,
Cc1[nH]n(-c2ccccc2)c(=O)c1C(c1ccc(C(C)C)cc1)c1c(O)ccc2ccccc12 (stereo not given),14 µM,,
COc1ccc(C(c2c(C)[nH]n(-c3ccccc3)c2=O)c2c(O)ccc3ccccc23)cc1 (stereo not given),28.6 µM,,
Cc1ccc(C(c2c(C)[nH]n(-c3ccccc3)c2=O)c2c(O)ccc3ccccc23)cc1 (stereo not given),29.7 µM,,
Cc1[nH]n(-c2ccc(F)cc2)c(=O)c1C(c1ccc(Cl)cc1)c1c(O)ccc2ccccc12 (stereo not given),3.4 µM,,
Cc1[nH]n(-c2ccc(F)cc2)c(=O)c1C(c1ccc([N+](=O)[O-])cc1)c1c(O)ccc2ccccc12 (stereo not given),3.3 µM,,
Cc1ccc(C(c2c(C)[nH]n(-c3ccc(F)cc3)c2=O)c2c(O)ccc3ccccc23)cc1 (stereo not given),14.2 µM,,
Cc1[nH]n(-c2ccc(F)cc2)c(=O)c1C(c1ccc(Cl)cc1Cl)c1c(O)ccc2ccccc12 (stereo not given),1.6 µM,2.94,4.75
Cc1[nH]n(-c2ccc(F)cc2)c(=O)c1C(c1cccc([N+](=O)[O-])c1)c1c(O)ccc2ccccc12 (stereo not given),6.7 µM,,
Cc1[nH]n(-c2ccc(F)cc2)c(=O)c1C(c1ccc(F)cc1)c1c(O)ccc2ccccc12 (stereo not given),7.1 µM,,
Cc1[nH]n(-c2ccc(F)cc2)c(=O)c1C(c1ccccc1)c1c(O)ccc2ccccc12 (stereo not given),14.7 µM,,
Cc1[nH]n(-c2ccc(Cl)cc2)c(=O)c1C(c1ccc(Cl)cc1)c1c(O)ccc2ccccc12 (stereo not given),6.6 µM,,
CC[C@@H](CO)NCCN[C@@H](CC)CO [ETHAMBUTOL],7.6 µM,,
NNC(=O)c1ccncc1 [ISONIAZID],0.4 µM,,
CO[C@H]1/C=C/O[C@@]2(C)Oc3c(C)c(O)c4c(O)c(c(/C=N/N5CCN(C)CC5)c(O)c4c3C2=O)NC(=O)/C(C)=C\C=C\[C@H](C)[C@H](O)[C@@H](C)[C@@H](O)[C@@H](C)[C@H](OC(C)=O)[C@@H]1C [RIFAMPIN],0.1 µM,,
